Test results taken from ChEMBL document CHEMBL3808344, “Design and synthesis of novel benzoxazole analogs as Aurora B kinase inhibitors” (Bioorg Med Chem Lett, 2016).
Calls of active or inactive are those of the source. The calls are words filed in the database; no cut-off is given here.

Tests used:
Aurora kinase B [1] = biological target: T1, Aurora kinase B (Homo sapiens, UniProt Q96GD4); assay: Inhibition of Aurora B (unknown origin) using myelin protein as substrate assessed as ADP generation at 10 uM after 60 mins by ADP-glo assay relative to staurosporine
T1 sequence (Q96GD4 whole entry): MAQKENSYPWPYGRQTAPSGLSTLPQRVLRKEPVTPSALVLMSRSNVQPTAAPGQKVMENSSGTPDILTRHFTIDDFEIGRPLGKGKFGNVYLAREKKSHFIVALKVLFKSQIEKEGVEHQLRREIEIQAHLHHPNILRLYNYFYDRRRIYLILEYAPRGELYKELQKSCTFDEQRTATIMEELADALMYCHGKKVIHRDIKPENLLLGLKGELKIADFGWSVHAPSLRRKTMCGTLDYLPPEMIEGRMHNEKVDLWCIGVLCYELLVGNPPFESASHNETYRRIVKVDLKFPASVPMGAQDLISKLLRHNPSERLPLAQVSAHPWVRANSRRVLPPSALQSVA
Summary of the method: (§1)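 Aurora A and Aurora B activity read by ADP-Glo, measuring ADP formed from ATP during the kinase reaction. Compounds tested at 10 μM. Inhibition expressed as percentage relative to the staurosporine positive control.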

[2] = biological target: T2, Aurora kinase A (Homo sapiens) (UniProt O14965); assay: Inhibition of Aurora A (unknown origin) using myelin protein as substrate assessed as ADP generation at 10 uM after 60 mins by ADP-glo assay relative to staurosporine; summary of the method: as §1
T2 sequence (whole entry): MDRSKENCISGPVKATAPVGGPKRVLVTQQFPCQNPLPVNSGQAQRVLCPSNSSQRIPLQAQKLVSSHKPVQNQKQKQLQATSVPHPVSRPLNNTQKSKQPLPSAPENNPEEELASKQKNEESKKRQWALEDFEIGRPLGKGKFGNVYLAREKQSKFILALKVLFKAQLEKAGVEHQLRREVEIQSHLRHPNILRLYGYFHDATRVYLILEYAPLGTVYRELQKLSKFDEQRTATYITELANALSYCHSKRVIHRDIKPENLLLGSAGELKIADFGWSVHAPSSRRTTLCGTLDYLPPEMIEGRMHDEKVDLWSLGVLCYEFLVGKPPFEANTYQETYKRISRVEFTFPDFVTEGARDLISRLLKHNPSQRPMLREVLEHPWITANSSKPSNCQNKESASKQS

Aurora kinase B [3] = biological target: T1, Aurora kinase B; assay: Inhibition of Aurora B (unknown origin) using myelin protein as substrate assessed as ADP generation after 60 mins by ADP-glo assay
[4] = Cytotoxicity against human NUGC3 cells assessed as reduction in cell growth after 48 hrs by SRB assay; type: functional; details: NUGC-3, 48 h
ACHN = assay: Cytotoxicity against human ACHN cells assessed as reduction in cell growth after 48 hrs by SRB assay; type: functional
PC-3 = assay: Antitumor activity against human PC3 cells xenografted in nu/nu BALB/c mouse assessed as tumor growth inhibition at 50 mg/kg, po administered qd for 16 days relative to control; type: functional, organism-based
Summary of the method: (§2)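 PC-3 prostate tumours grown as xenografts in nude mice. Dosed orally at 50 mg/kg once daily for 16 days; vehicle was 10% dimethylacetamide plus 10% Tween 80 in water. Tumour volume measured every two or three days, tumours weighed after harvest on day 16, and body weight followed throughout. Treated groups compared with vehicle by Student's t-test.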

NCI-H23 = assay: Cytotoxicity against human NCI-H23 cells assessed as reduction in cell growth after 48 hrs by SRB assay; type: functional; details: NCI-H23, 48 h
MDA-MB-231 = assay: Cytotoxicity against human MDA-MB-231 cells assessed as reduction in cell growth after 48 hrs by SRB assay; type: functional; details: MDA-MB-231, 48 h
[5] = Cytotoxicity against human HCT15 cells assessed as reduction in cell growth after 48 hrs by SRB assay; type: functional; details: HCT-15, 48 h
Mus musculus = assay: Toxicity in nu/nu BALB/c mouse xenografted with human PC3 cells assessed as loss in body weight at 50 mg/kg, po administered qd for 16 days measured during compound dosing; type: organism-based, PC-3; details: in vivo, 384 h; summary of the method: as §2
[6] = Cytotoxicity against human PC3 cells assessed as reduction in cell growth after 48 hrs by SRB assay; type: functional; details: PC-3, 48 h

inhibition (Aurora kinase B [1])	inhibition [2]	SMILES	also measured
42%	8%	O=C(Nc1ccc(Cl)cc1)Nc1ccc(CNc2nc3cc(OCCN4CCOCC4)ccc3o2)cc1	
63%	7%	O=C(Nc1ccc(CNc2nc3ccc(OCCN4CCOCC4)cc3o2)cc1)Nc1cccc(F)c1	
58%	13%	O=C(Nc1ccc(CNc2nc3ccc(OCCN4CCOCC4)cc3o2)cc1)Nc1cccc(Cl)c1	
34%	inactive	O=C(Nc1ccc(F)cc1)Nc1ccc(CNc2nc3ccc(OCCN4CCOCC4)cc3o2)cc1	
69%	inactive	O=C(Nc1ccc(Br)cc1)Nc1ccc(CNc2nc3ccc(OCCN4CCOCC4)cc3o2)cc1	
76%	10%	COc1ccc(NC(=O)Nc2ccc(CNc3nc4ccc(OCCN5CCOCC5)cc4o3)cc2)cc1	
65%	inactive	Cc1ccc(NC(=O)Nc2ccc(CNc3nc4ccc(OCCN5CCOCC5)cc4o3)cc2)cc1	
40%	15%	O=C(Nc1ccccc1)Nc1ccc(CNc2nc3ccc(OCCN4CCOCC4)cc3o2)cc1	
55%	inactive	O=C(Nc1ccc(Br)cc1)Nc1ccc(COc2ccc3nc(NCCN4CCOCC4)oc3c2)cc1	
35%	-6%	O=C(Nc1ccc(Br)cc1)Nc1ccc(CNc2nc3cc(OCCN4CCOCC4)ccc3o2)cc1	
45%	8%	O=C(Nc1ccc(Cl)cc1)Nc1cccc(CNc2nc3ccc(OCCN4CCOCC4)cc3o2)c1	
88%	24%	O=C(Nc1ccc(CNc2nc3ccc(OCCN4CCOCC4)cc3o2)cc1)Nc1ccc(Cl)c(Cl)c1	IC50 (Aurora kinase B [3]): 0.6 µM; GI50 [4]: 8.4 µM; GI50 (ACHN): 2.6 µM; TGI (PC-3): Active; GI50 (NCI-H23): 3.4 µM; GI50 (MDA-MB-231): 5 µM; GI50 [5]: 3 µM; Activity (Mus musculus): Non-toxic; GI50 [6]: 4.8 µM
66%	5%	O=C(Nc1ccc(Cl)cc1)Nc1ccc(CNc2nc3ccc(OCCN4CCOCC4)cc3o2)cc1	IC50 (Aurora kinase B [3]): 10.2 µM; GI50 [4]: 5.5 µM; GI50 (ACHN): 2.2 µM; GI50 (NCI-H23): 4 µM; GI50 (MDA-MB-231): 7.6 µM; GI50 [5]: 4.8 µM; GI50 [6]: 6.2 µM
94%	inactive	O=C(Nc1ccc(Cl)cc1)Nc1ccc(COc2ccc3nc(NCCN4CCOCC4)oc3c2)cc1	IC50 (Aurora kinase B [3]): 50.4 µM

Further lines, the molecule ahead of its results:

SMILES	inhibition (Aurora kinase B [1])	inhibition [2]	also measured
O=C(Nc1ccc(CNc2nc3ccc(OCCN4CCOCC4)cc3o2)cc1)Nc1ccc(Cl)cc1Cl	86%	8%	IC50 (Aurora kinase B [3]): 0.7 µM
O=C(Nc1ccc(Br)cc1)Nc1ccc(COc2ccc3oc(NCCN4CCOCC4)nc3c2)cc1	74%	3%	
O=C(Nc1ccc(COc2ccc3nc(NCCN4CCOCC4)oc3c2)cc1)Nc1ccc(Cl)c(Cl)c1	70%	2%	IC50 (Aurora kinase B [3]): 49.4 µM
O=C(Nc1ccc(Cl)cc1)Nc1ccc(COc2ccc3oc(NCCN4CCOCC4)nc3c2)cc1	37%	4%	
O=C(Nc1ccc(CNc2nc3ccc(OCCN4CCOCC4)cc3o2)cc1)c1ccccc1	21%		
O=C(Nc1cccc(Cl)c1)Nc1cccc(CNc2nc3ccc(OCCN4CCOCC4)cc3o2)c1	inactive		
O=C(Nc1ccccc1)Nc1cccc(COc2ccc3nc(NCCN4CCOCC4)oc3c2)c1	80%	1%	
O=C(Nc1ccccc1)Nc1cccc(CNc2nc3ccc(OCCN4CCOCC4)cc3o2)c1	30%		
O=C(Nc1ccccc1CNc1nc2ccc(OCCN3CCOCC3)cc2o1)c1ccccc1	inactive		
O=C(Nc1ccc(COc2ccc3oc(NCCN4CCOCC4)nc3c2)cc1)Nc1ccc(Cl)c(Cl)c1	74%	5%	
O=C(Nc1cccc(CNc2nc3ccc(OCCN4CCOCC4)cc3o2)c1)c1ccccc1	1%		
